Data reported in ChEMBL document CHEMBL1156077, “Piperazinyl-glutamate-pyrimidines as potent P2Y12 antagonists for inhibition of platelet aggregation” (Bioorg Med Chem Lett, 2009).

What was measured:
P2Y purinoceptor 12 [1] = molecular target: T1, P2Y purinoceptor 12 (Homo sapiens, UniProt Q9H244); test: Binding affinity at human recombinant P2Y12 receptor expressed in CHO cells by radioligand binding assay; format: cell-based
How it was run: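 Washed membranes from CHO cells transfected with synthetic human P2Y12 gene. Compounds as 7-point threefold dilutions, triplicate, 1 h at room temperature. Nonspecific binding defined with 300 nM 2-MeSADP. Filtered, washed with ice-cold Tris pH 7.4. Single-site fit; IC50 converted to Ki by Cheng–Prusoff, geometric mean of n≥2.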

P2Y purinoceptor 12 [2] = molecular target: T1, P2Y purinoceptor 12; test: Ratio of compound IC50 to thienopyrimidine IC50 for P2Y12 receptor in human platelet rich plasma assessed as inhibition of ADP-induced platelet aggregation by light transmission aggregometry
How it was run: (§1)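 Human platelet-rich plasma was pre-incubated 5 min at 37 °C with compound across seven concentrations (10 down to 0.156). Aggregation was started with ADP (20, final) and followed by light transmission at 626 nm for 15 min at 37 °C. Duplicate concentration-response data were read at the 15-min end-point. IC50 was divided by the IC50 of the thienopyrimidine reference run on the same plate.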

P2Y purinoceptor 12 [3] = molecular target: T1, P2Y purinoceptor 12; test: Ratio of compound IC50 to AZD-6140 IC50 for P2Y12 receptor in human platelet rich plasma assessed as inhibition of ADP-induced platelet aggregation by light transmission aggregometry
How it was run: as §1, with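 “AZD-6140” for “the thienopyrimidine reference”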

[4] = Selectivity for human P2Y12 receptor over P2Y13
[5] = Selectivity for human P2Y12 receptor over P2Y1

T1 sequence (Q9H244 whole entry): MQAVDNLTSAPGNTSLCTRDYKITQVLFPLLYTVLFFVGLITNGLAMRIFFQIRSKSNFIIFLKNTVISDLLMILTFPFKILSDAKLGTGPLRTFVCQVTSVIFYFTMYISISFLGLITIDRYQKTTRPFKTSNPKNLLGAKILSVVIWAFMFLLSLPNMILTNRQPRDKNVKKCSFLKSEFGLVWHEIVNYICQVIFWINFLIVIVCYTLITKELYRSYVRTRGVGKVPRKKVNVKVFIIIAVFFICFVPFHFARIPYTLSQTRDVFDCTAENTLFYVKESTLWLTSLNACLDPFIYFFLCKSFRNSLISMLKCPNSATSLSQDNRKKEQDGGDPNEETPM

Row | SMILES | Ki (P2Y purinoceptor 12 [1]) [nM] | Ratio IC50 (P2Y purinoceptor 12 [2]) | Ratio IC50 (P2Y purinoceptor 12 [3]) | fold change (FC) [4] | fold change (FC) [5]
1 | CCCCCOC(=O)N1CCN(C(=O)[C@H](CCC(=O)O)NC(=O)c2cc(N3CCNCC3)nc(-c3ccccc3)n2)CC1 | 2 | 0.3 | 1.4 | > 340 | > 340
2 | CCCCCOC(=O)N1CCN(C(=O)[C@H](CCC(=O)O)NC(=O)c2cc(N3CCOCC3)nc(-c3ccccc3)n2)CC1 | 1 | 2 | 7.9 | > 340 | > 340
3 | CCCCCOC(=O)N1CCN(C(=O)[C@H](CCC(=O)O)NC(=O)c2cc(N3CCN(C(N)=O)CC3)nc(-c3ccccc3)n2)CC1 | 1.2 | 0.2 | 0.8 | > 340 | > 340
4 | CCCCCOC(=O)N1CCN(C(=O)[C@H](CCC(=O)O)NC(=O)c2nc(-c3ccccc3)cc(N3CCC(N)CC3)n2)CC1 | 8.4 | 0.6 | 3.1 | > 340 | > 340
5 | CCCCCOC(=O)N1CCN(C(=O)[C@H](CCC(=O)O)NC(=O)c2cc(N3CCC(N)CC3)nc(-c3ccccc3)n2)CC1 | 0.69 | 0.2 | 0.5 | > 340 | > 340
6 | CCCCCOC(=O)N1CCN(C(=O)[C@H](CCC(=O)O)NC(=O)c2nc(NC3CCN(C(C)C)CC3)cc(-c3ccccc3)n2)CC1 | 35 | – | – | > 340 | > 340
7 | CCCCOC(=O)N1CCN(C(=O)[C@H](CCC(=O)O)NC(=O)c2cc(N3CCC(N4CCCC4)CC3)nc(-c3ccccc3)n2)CC1 | 1.7 | 0.2 | 0.8 | – | –
8 | CCCCCOC(=O)N1CCN(C(=O)[C@H](CCC(=O)O)NC(=O)c2nc(-c3ccccc3)cc(N3CCN(C)CC3)n2)CC1 | 11 | 1.8 | 8.1 | > 340 | > 340
9 | CCCCCOC(=O)N1CCN(C(=O)[C@H](CCC(=O)O)NC(=O)c2nc(OCC3CCN(C)CC3)cc(-c3ccccc3)n2)CC1 | 12 | 0.8 | 4.4 | > 340 | > 340
10 | CCCCCOC(=O)N1CCN(C(=O)[C@H](CCC(=O)O)NC(=O)c2cc(N3CCN(C(=O)N(C)C)CC3)nc(-c3ccccc3)n2)CC1 | 2.9 | 0.3 | 1.5 | > 340 | > 340
11 | CCCCCOC(=O)N1CCN(C(=O)[C@H](CCC(=O)O)NC(=O)c2cc(N3CCC(CCOC)CC3)nc(-c3ccccc3)n2)CC1 | 10.2 | 1.3 | 5.4 | > 340 | > 340
12 | CCCCCOC(=O)N1CCN(C(=O)[C@H](CCC(=O)O)NC(=O)c2nc(-c3ccccc3)cc(N3CCC(CCOC)CC3)n2)CC1 | 8.4 | – | – | > 340 | > 340
13 | CCCCCOC(=O)N1CCN(C(=O)[C@H](CCC(=O)O)NC(=O)c2cc(N3CCC(CCN)CC3)nc(-c3ccccc3)n2)CC1 | 2.7 | 0.1 | 0.4 | > 340 | > 340
14 | CCCCCOC(=O)N1CCN(C(=O)[C@H](CCC(=O)O)NC(=O)c2cc(NC3CCN(C(C)C)CC3)nc(-c3ccccc3)n2)CC1 | 9.4 | 0.9 | 3.5 | > 340 | > 340
15 | CCCCOC(=O)N1CCN(C(=O)[C@H](CCC(=O)O)NC(=O)c2cc(N3CCC(N4CCOCC4)CC3)nc(-c3ccccc3)n2)CC1 | 1.3 | 0.2 | 1.1 | > 340 | > 340
16 | CCCCCOC(=O)N1CCN(C(=O)[C@H](CCC(=O)O)NC(=O)c2cc(N3CCC(OC)CC3)nc(-c3ccccc3)n2)CC1 | 5 | 0.5 | 1.6 | > 340 | > 340
17 | CCCCCOC(=O)N1CCN(C(=O)[C@H](CCC(=O)O)NC(=O)c2nc(NCCCN(C)C)cc(-c3ccccc3)n2)CC1 | 38 | – | – | > 340 | > 340
18 | CCCCCOC(=O)N1CCN(C(=O)[C@H](CCC(=O)O)NC(=O)c2nc(-c3ccccc3)cc(N3CCC(OCCO)CC3)n2)CC1 | 10 | – | – | > 340 | > 340
19 | CCCCCOC(=O)N1CCN(C(=O)[C@H](CCC(=O)O)NC(=O)c2nc(-c3ccccc3)cc(N3CCNCC3)n2)CC1 | 22 | 1.1 | 6 | > 340 | > 340
20 | CCCCCOC(=O)N1CCN(C(=O)[C@H](CCC(=O)O)NC(=O)c2cc(N3CCC(C)CC3)nc(-c3ccccc3)n2)CC1 | 7.5 | – | – | > 340 | > 340

Row | SMILES | Ki (P2Y purinoceptor 12 [1]) [nM] | Ratio IC50 (P2Y purinoceptor 12 [2]) | Ratio IC50 (P2Y purinoceptor 12 [3]) | fold change (FC) [4] | fold change (FC) [5]
21 | CCCCCOC(=O)N1CCN(C(=O)[C@H](CCC(=O)O)NC(=O)c2cc(N3CCC(N4CCOCC4)CC3)nc(-c3ccccc3)n2)CC1 | 2.9 | 0.2 | 0.7 | > 340 | > 340
22 | CCCCCOC(=O)N1CCN(C(=O)[C@H](CCC(=O)O)NC(=O)c2cc(N3CCN(CC(=O)N(C)C)CC3)nc(-c3ccccc3)n2)CC1 | 2.6 | 0.1 | 0.5 | > 340 | > 340
23 | CCCCOC(=O)N1CCN(C(=O)[C@H](CCC(=O)O)NC(=O)c2cc(OCCOC)nc(-c3ccccc3)n2)CC1 | 12 | 1 | 3.7 | > 340 | > 340
24 | CCCCCOC(=O)N1CCN(C(=O)[C@H](CCC(=O)O)NC(=O)c2nc(-c3ccccc3)cc(N3CCC(N4CCOCC4)CC3)n2)CC1 | 5.9 | 0.8 | 3.9 | > 340 | > 340
25 | CCCCCOC(=O)N1CCN(C(=O)[C@H](CCC(=O)O)NC(=O)c2nc(-c3ccccc3)cc(N3CCC(COCCOC)CC3)n2)CC1 | 8.1 | – | – | > 340 | > 340
26 | CCCCCOC(=O)N1CCN(C(=O)[C@H](CCC(=O)O)NC(=O)c2nc(-c3ccccc3)cc(N3CCC(OCCOC)CC3)n2)CC1 | 7.1 | 1.2 | 5.3 | > 340 | > 340
27 | CCCCOC(=O)N1CCN(C(=O)[C@H](CCC(=O)O)NC(=O)c2cc(OCC3CCN(C)CC3)nc(-c3ccccc3)n2)CC1 | 15 | 0.9 | 3.7 | > 340 | > 340
28 | CCCCCOC(=O)N1CCN(C(=O)[C@H](CCC(=O)O)NC(=O)c2cc(OCCOC)nc(-c3ccccc3)n2)CC1 | 1.2 | 1.2 | 8.8 | > 340 | > 340
29 | CCCCCOC(=O)N1CCN(C(=O)[C@H](CCC(=O)O)NC(=O)c2nc(-c3ccccc3)cc(N3CCOCC3)n2)CC1 | 11 | – | – | > 340 | > 340
30 | CCCCCOC(=O)N1CCN(C(=O)[C@H](CCC(=O)O)NC(=O)c2nc(-c3ccccc3)cc(N3CCN(C(=O)N(C)C)CC3)n2)CC1 | 14 | – | – | > 340 | > 340
31 | CCCCCOC(=O)N1CCN(C(=O)[C@H](CCC(=O)O)NC(=O)c2nc(-c3ccccc3)cc(N3CCN(CC(=O)N(C)C)CC3)n2)CC1 | 6.8 | 0.8 | 3.5 | > 340 | > 340
32 | CCCCCOC(=O)N1CCN(C(=O)[C@H](CCC(=O)O)NC(=O)c2cc(OCC3CCNCC3)nc(-c3ccccc3)n2)CC1 | 2.2 | 0.3 | 1.7 | > 340 | > 340
33 | CCCCCOC(=O)N1CCN(C(=O)[C@H](CCC(=O)O)NC(=O)c2cc(NCC3CCNC3)nc(-c3ccccc3)n2)CC1 (stereo not given in full) | 4.1 | 0.5 | 2.3 | > 340 | > 340
34 | CCCCCOC(=O)N1CCN(C(=O)[C@H](CCC(=O)O)NC(=O)c2nc(NCC3CCNC3)cc(-c3ccccc3)n2)CC1 (stereo not given in full) | 19 | – | – | > 340 | > 340
35 | CCCCCOC(=O)N1CCN(C(=O)[C@H](CCC(=O)O)NC(=O)c2nc(OCCOC)cc(-c3ccccc3)n2)CC1 | 1.2 | – | – | > 340 | > 340
36 | CCCCCOC(=O)N1CCN(C(=O)[C@H](CCC(=O)O)NC(=O)c2nc(OCCN(CC)CC)cc(-c3ccccc3)n2)CC1 | 184 | – | – | > 340 | > 340
37 | CCCCCOC(=O)N1CCN(C(=O)[C@H](CCC(=O)O)NC(=O)c2nc(-c3ccccc3)cc(N3CCC(OC)CC3)n2)CC1 | 7.4 | – | – | > 340 | > 340
38 | CCCCCOC(=O)N1CCN(C(=O)[C@H](CCC(=O)O)NC(=O)c2nc(NCCOC)cc(-c3ccccc3)n2)CC1 | 5.2 | – | – | > 340 | > 340
39 | CCCCOC(=O)N1CCN(C(=O)[C@H](CCC(=O)O)NC(=O)c2cc(OC(CC)C(=O)N(CC)CC)nc(-c3ccccc3)n2)CC1 (stereo not given in full) | 123 | – | – | > 340 | > 340
